In publication PMC5155582 (ChemMedChem, 2016):

What follows are compounds tested against T1, CYP2B6 (Homo sapiens, UniProt P20813) (assay: Product formation kinetic analysis). Conditions: cDNA-expressed CYP2B6.
T1 sequence (P20813 1-491): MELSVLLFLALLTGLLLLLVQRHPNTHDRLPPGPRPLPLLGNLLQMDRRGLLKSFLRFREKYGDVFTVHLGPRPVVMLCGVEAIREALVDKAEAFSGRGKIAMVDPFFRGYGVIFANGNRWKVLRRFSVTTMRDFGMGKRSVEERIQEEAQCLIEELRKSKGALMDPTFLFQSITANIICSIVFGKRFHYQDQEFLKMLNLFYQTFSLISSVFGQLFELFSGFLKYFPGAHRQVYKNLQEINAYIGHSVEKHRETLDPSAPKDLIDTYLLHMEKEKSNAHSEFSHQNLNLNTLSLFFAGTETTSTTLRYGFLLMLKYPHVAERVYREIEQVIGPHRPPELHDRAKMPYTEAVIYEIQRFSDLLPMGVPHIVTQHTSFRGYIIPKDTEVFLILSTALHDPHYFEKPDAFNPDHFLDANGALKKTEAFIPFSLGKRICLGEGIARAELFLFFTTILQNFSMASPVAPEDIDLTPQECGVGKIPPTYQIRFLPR
Assay type: in vitro ADME
Method in brief: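 cDNA-expressed CYP2B6 (5–20 nM) in 100 mM potassium phosphate pH 7.4 at 37 °C. Eight substrate concentrations, 0.5–100 μM (0.5–30 μM for one poorly soluble analogue); parent drug run the same way. NADPH regenerating system, 5–20 min, with linearity in enzyme and time set by pilot runs. Ice-cold acetonitrile stop. Product measured by SRM uHPLC-MS/MS or UV, without authentic standards. KM from a substrate-inhibition fit; fold change is analogue KM divided by the parent's 8-hydroxylation KM.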

| Km [µM] | SMILES |
| --- | --- |
| 14 ± 6.4 | O=C1CC(C#CC2CC2)(C(F)(F)F)c2cc(Cl)ccc2N1 (stereo not drawn) [analogue 4, 6-Chloro-4-(cyclopropylethynyl)-3,4-dihydro-4-(trifluoromethyl)-2(1H)-quinolinone] |
| 3.6 ± 1.7 | O=C1Nc2ccc(Cl)cc2[C@@](C#CC2CC2)(C(F)(F)F)O1 [EFV, (4S)-6-Chloro-4-(2-cyclopropylethynyl)-1,4-dihydro-4-(trifluoromethyl)-2H-3,1-benzoxazin-2-one, reference compound] |
| ~1 | CC1Nc2ccc(Cl)cc2C(C#CC2CC2)(C(F)(F)F)O1 (stereo not drawn) [analogue 1, 6-Chloro-4-(2-cyclopropylethynyl)-1,4-dihydro-2-methyl-4-(trifluoromethyl)-2H-3,1-benzoxazine] |

These compounds were tested against T2, rat CYP2B1 (Rattus norvegicus, UniProt P00176) (assay: Comparison of metabolite formation by cDNA-expressed CYP2B1 and CYP2B6). Conditions: 10 nM cDNA-expressed CYP2B1, 10 μM substrate, 30 min.
T2 sequence (P00176 1-491): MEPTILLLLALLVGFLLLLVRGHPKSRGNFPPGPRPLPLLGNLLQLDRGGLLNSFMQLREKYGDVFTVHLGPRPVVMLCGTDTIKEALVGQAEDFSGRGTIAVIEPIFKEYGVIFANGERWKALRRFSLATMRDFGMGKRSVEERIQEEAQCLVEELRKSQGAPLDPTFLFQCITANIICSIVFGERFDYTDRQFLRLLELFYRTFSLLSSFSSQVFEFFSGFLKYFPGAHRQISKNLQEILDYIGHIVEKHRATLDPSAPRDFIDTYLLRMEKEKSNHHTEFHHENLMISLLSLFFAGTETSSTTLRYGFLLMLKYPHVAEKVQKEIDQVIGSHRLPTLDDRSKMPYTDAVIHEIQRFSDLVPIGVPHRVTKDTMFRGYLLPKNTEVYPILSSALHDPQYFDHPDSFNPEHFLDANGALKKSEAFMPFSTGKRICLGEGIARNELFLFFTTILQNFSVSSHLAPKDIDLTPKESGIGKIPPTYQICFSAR
Assay type: in vitro ADME
Method in brief: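 cDNA-expressed rat CYP2B1 or human CYP2B6 systems, both with cytochrome b5 (CYP:reductase:b5 molar ratio 1:1:2 for 2B1, 1:10:2 for 2B6), 10 nM, run side by side with 10 μM substrate in 100 mM potassium phosphate pH 7.4. 5 min preincubation at 37 °C, then NADPH regenerating system for 30 min at 37 °C. Acetonitrile stop, then uHPLC-MS or uHPLC-UV (220 nm). CYP2B1 peak height normalised to mean CYP2B6 peak height (100%). Three independent experiments, mean ± SEM.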

| Metabolite formation by CYP2B1 (in words) | SMILES |
| --- | --- |
| displayed activity | Nc1ccc(Cl)cc1[C@](O)(C#CC1CC1)C(F)(F)F [(R)-5-Chloro-α-(cyclopropylethynyl)-2-amino-α-(trifluoromethyl)benzenemethanol] |
| M2 formation | O=C1Nc2ccc(Cl)cc2[C@@](/C=C/C2CC2)(C(F)(F)F)O1 [E-dihydroefavirenz, (E)-Dihydroefavirenz] |
| displayed activity | Nc1ccc(Cl)cc1[C@@](O)(C#CC1CC1)C(F)(F)F [(S)-5-Chloro-α-(cyclopropylethynyl)-2-amino-α-(trifluoromethyl)benzenemethanol] |
| M4 and M5 formation | CCCC#CC1(C(F)(F)F)OC(=O)Nc2ccc(Cl)cc21 (racemic) [pentynyl analogue, rac 6-Chloro-1,4-dihydro-4-(1-pentynyl)-4-(trifluoromethyl)-2H-3,1-benzoxazin-2-one] |
| did not form metabolites | COc1ccc(C(=O)Nc2ccc(Cl)cc2C(O)(C#CC2CC2)C(F)(F)F)cc1 (racemic) [methoxybenzamide analogue, rac N-[4-Chloro-2-[3-cyclopropyl-1-hydroxy-1-(trifluoromethyl)-2-propynyl]phenyl]-4-methoxybenzamide] |

Same assay, conditions: 10 nM enzyme, 10 μM substrate, 30 min; CYP2B6 peak height set at 100%

| Metabolite formed by CYP2B1 as percent of metabolite formed by CYP2B6 [%] | SMILES |
| --- | --- |
| ~48 | O=C1Nc2c(O)cc(Cl)cc2[C@@](C#CC2CC2)(C(F)(F)F)O1 [8-OH EFV, 8-hydroxyefavirenz] |
